The record followed here is ChEMBL document CHEMBL4732230, “Design, synthesis, and biological evaluation of 4-benzoylamino-1H-pyrazole-3-carboxamide derivatives as potent CDK2 inhibitors” (Eur J Med Chem, 2021).

For series [1], the target named is Cyclin-dependent kinase 1/cyclin B1 (Homo sapiens, UniProt P06493). Type of series: protein-complex assay.
Another series has as its target CDK2/Cyclin A2 (Homo sapiens, UniProt P24941). Put plainly: Inhibition of CDK2/cyclin A2 (unknown origin) using FAM-labeled peptide and ATP as substrate preincubated for 10 mins followed by substrate addition by mobility shift assay. It counts as protein-complex assay.
In the next series the test system is A2058. Put plainly: Antiproliferative activity against human A2058 cells assessed as reduction in cell viability measured after 96 hrs by Celltiter-Glo luminescent assay. It counts as functional, cell-based. The following applies: A2058, 96 h. The gist of the method: (§1)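 Cells in DMEM (A2058, MRC5) or RPMI 1640 (MV4-11), each with 10% fetal bovine serum and 1% penicillin/streptomycin. Cells were plated in 96-well plates and exposed to serially concentrated compound for 96 h, with DMSO as control. Viability was read by CellTiter-Glo luminescence and IC50 derived.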

A further series relates to MV4-11. Put plainly: Antiproliferative activity against human MV4-11 cells assessed as reduction in cell viability measured after 96 hrs by Celltiter-Glo luminescent assay. The note with it: MV4-11, 96 h. Type of series: functional, cell-based. The gist of the method: as §1
(In ATP-based viability assays light output follows the ATP content of the culture.)

A further series concerns MRC5. Put plainly: Cytotoxicity against human MRC5 cells assessed as reduction in cell viability measured after 96 hrs by Celltiter-Glo luminescent assay. It counts as cell-based. The following applies: MRC5, 96 h. The gist of the method:
as §1

Series [2] is described as follows: Cytotoxicity against human LX2 cells assessed as inhibition of cell growth at 100 uM measured after 96 hrs by Celltiter-Glo luminescent assay. Type of series: cell-based. The method in brief:
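LX2 cells grown in DMEM with 10% fetal bovine serum and 1% penicillin/streptomycin, plated in 96-well plates. They were treated with compound at […] or DMSO control for 96 h. Viability was read by CellTiter-Glo luminescence and expressed as percent inhibition.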

Chain of Cyclin-dependent kinase 1/cyclin B1 (P06493 whole entry): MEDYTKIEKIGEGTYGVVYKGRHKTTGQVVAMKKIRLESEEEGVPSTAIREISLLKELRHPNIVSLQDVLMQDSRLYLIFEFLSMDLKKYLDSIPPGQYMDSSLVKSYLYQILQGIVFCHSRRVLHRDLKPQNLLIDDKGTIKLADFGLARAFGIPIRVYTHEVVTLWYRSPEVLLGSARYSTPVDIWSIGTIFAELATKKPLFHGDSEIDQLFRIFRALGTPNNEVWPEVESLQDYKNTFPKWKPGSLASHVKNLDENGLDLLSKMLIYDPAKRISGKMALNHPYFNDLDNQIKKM
Chain of Cyclin-dependent kinase 1/cyclin B1 (P14635 whole entry, further chain): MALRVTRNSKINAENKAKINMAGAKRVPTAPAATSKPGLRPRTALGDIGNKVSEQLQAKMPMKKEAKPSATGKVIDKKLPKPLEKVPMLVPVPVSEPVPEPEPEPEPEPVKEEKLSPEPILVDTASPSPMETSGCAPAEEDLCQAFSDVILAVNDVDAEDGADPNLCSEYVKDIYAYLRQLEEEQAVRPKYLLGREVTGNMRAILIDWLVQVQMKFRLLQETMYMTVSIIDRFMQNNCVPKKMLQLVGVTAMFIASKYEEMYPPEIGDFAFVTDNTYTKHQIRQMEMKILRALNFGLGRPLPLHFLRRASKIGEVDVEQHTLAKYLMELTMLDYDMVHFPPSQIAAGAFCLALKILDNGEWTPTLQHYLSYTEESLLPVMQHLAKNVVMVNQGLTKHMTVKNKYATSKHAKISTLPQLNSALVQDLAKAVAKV

Regarding `O=C(Nc1ccc(F)cc1)c1n[nH]cc1NC(=O)c1c(F)ccc(-c2cccnc2)c1F`, the IC50 in series [1] stood at 306 nM; on CDK2/Cyclin A2, 40 nM; in the series on A2058 it was 2940 nM.

`O=C(NC1CCNCC1)c1n[nH]cc1NC(=O)c1c(Cl)cccc1Cl` [AT-7519]: the values for the IC50 in the series with MV4-11 and in the series with MRC5 were 391 nM and 425 nM, respectively. Further, in series [2], the inhibition at 96 h, 100 µM was 39.4%.

In the case of `Nc1ccc(-c2ccc(F)c(C(=O)Nc3c[nH]nc3C(=O)Nc3ccc(F)cc3)c2F)cn1`, the IC50 in series [1] worked out at 1260 nM; at CDK2/Cyclin A2 it was 120 nM; in the series with A2058 it was 8540 nM.

As to `O=C(Nc1ccc(F)cc1)c1n[nH]cc1NC(=O)c1c(F)ccc(-c2cccc(O)c2)c1F`, the 50% inhibitory concentration (IC50) in series [1] stood at 236 nM; on CDK2/Cyclin A2 it was 26 nM.

As to `O=C(Nc1ccc(F)cc1)c1n[nH]cc1NC(=O)c1c(F)ccc(-c2cccc(CO)c2)c1F`, the IC50 in series [1] amounted to 537 nM; at CDK2/Cyclin A2, 76 nM.

Regarding `O=C(NCCCN1CCOCC1)c1ccc(F)c(-c2ccc(F)c(C(=O)Nc3c[nH]nc3C(=O)Nc3ccc(F)cc3)c2F)c1`, the IC50 in series [1] turned out to be 1300 nM; on CDK2/Cyclin A2, 169 nM; in the series with A2058, 943 nM.

With `COC(=O)c1cccc(-c2ccc(F)c(C(=O)Nc3c[nH]nc3C(=O)Nc3ccc(F)cc3)c2F)c1`, the concentration for half-maximal inhibition (IC50) came to 496 nM in series [1] and 210 nM on CDK2/Cyclin A2.

For `O=C(NCCCN1CCOCC1)c1cccc(-c2ccc(F)c(C(=O)Nc3c[nH]nc3C(=O)Nc3ccc(F)cc3)c2F)c1`, the IC50 in series [1] was 723 nM; on CDK2/Cyclin A2, 73 nM; with A2058 it was 650 nM.

Regarding `Cc1ccc(-c2ccc(F)c(C(=O)Nc3c[nH]nc3C(=O)Nc3ccc(F)cc3)c2F)cn1`, the IC50 in series [1] is 1850 nM; at CDK2/Cyclin A2, 164 nM.

Regarding `NS(=O)(=O)c1ccc(Nc2nc(-c3cccc(-c4ccccc4)c3)c3nc[nH]c3n2)cc1`, the IC50 in series [1] is above 200000 nM; on CDK2/Cyclin A2 it was 543 nM; with A2058, above 100000 nM.

As to `COc1ccc(-c2ccc(F)c(C(=O)Nc3c[nH]nc3C(=O)Nc3ccc(F)cc3)c2F)cn1`, the IC50 in series [1] amounted to 712 nM; at CDK2/Cyclin A2, 144 nM.

As to `O=C(Nc1ccc(F)cc1)c1n[nH]cc1NC(=O)c1c(F)ccc(-c2ccc(F)nc2)c1F`, the figures for the IC50 (in series [1]; at CDK2/Cyclin A2; with A2058) were 278 nM, 51 nM and 6310 nM, respectively.

On to `CN1CCC(CNC(=O)c2cccc(-c3ccc(F)c(C(=O)Nc4c[nH]nc4C(=O)Nc4ccc(F)cc4)c3F)c2)CC1`, for which the IC50 in series [1] is 743 nM; at CDK2/Cyclin A2, 82 nM; in the series on A2058, 3340 nM.

For the compound `CN1CCN(CCNC(=O)c2cccc(-c3ccc(F)c(C(=O)Nc4c[nH]nc4C(=O)Nc4ccc(F)cc4)c3F)c2)CC1`, the IC50 stood at 350 nM in series [1] and 67 nM at CDK2/Cyclin A2.

`O=C(Nc1ccc(F)cc1)c1n[nH]cc1NC(=O)c1c(F)cccc1F`: the IC50 in series [1] was 14 nM; in the series on A2058, 1010 nM.

Turning to `NC(=O)c1cccc(-c2ccc(F)c(C(=O)Nc3c[nH]nc3C(=O)Nc3ccc(F)cc3)c2F)c1`, the concentration for half-maximal inhibition (IC50) was found to be 69 nM in series [1], 8 nM on CDK2/Cyclin A2 and 1990 nM in the series with A2058.

For `Cc1ccc(C(=O)NCCCN2CCOCC2)cc1-c1ccc(F)c(C(=O)Nc2c[nH]nc2C(=O)Nc2ccc(F)cc2)c1F`, the IC50 in series [1] was 3690 nM; at CDK2/Cyclin A2 it was 485 nM; in the series with A2058, 6510 nM.

As to `O=C(Nc1ccc(F)cc1)c1n[nH]cc1NC(=O)c1c(F)ccc(-c2ccccc2)c1F`, the concentration for half-maximal inhibition (IC50) was determined as 432 nM in series [1], 86 nM on CDK2/Cyclin A2 and 2370 nM in the series with A2058.

By IC50 is commonly meant the concentration that gives 50% inhibition. What is called inhibition is the drop in the measured response relative to a control, in per cent.
